Source: ChEMBL document CHEMBL4266009, “One Step Beyond: Design of Substrates Spanning Primed Positions of Zika Virus NS2B-NS3 Protease” (ACS Med Chem Lett, 2018)
Activity calls are given as the source filed them. The rule behind the calls is not given here. Non-standard residues stand in square brackets, D forms with d. Residues, ends and D or L forms follow the SMILES beside them. Tyr(3-NO2) = N[C@@H](Cc1ccc(O)c([N+](=O)[O-])c1)C(=O)O; 2Abz = Nc1ccccc1C(=O)O

How the values were obtained:
[1] = system: Zika virus; assay: Substrate activity at recombinant ZIKV NS3 pro domain fused NS2B protease assessed as ratio of Kcat to Km in Tris-CHAPS-glycerol buffer at pH 7.4 after 30 mins
Procedure, shortened: (§1)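 Continuous fluorescence assay (Ex 320, Em 450 nm) in 10 mM Tris-HCl pH 7.4, 20% glycerol, 1 mM CHAPS at 37 °C; substrate (1.0×10-7 to 4×10^-5 M final) added to 1.64×10^-8 M NS2BLNNS3pro. Initial rates from linear portions, inner-filter corrected; KM and kcat from double-reciprocal Michaelis-Menten plots; triplicate, SD ≤20%.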

[2] = system: Zika virus; assay: Substrate activity at recombinant ZIKV NS3 pro domain fused NS2B protease at pH 7.4 after 30 mins by fluorescence assay
Procedure, shortened: (§2)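 pH profile: NS2BLNNS3pro 1.64×10^-8 M with substrate 2.44×10^-5 M in citrate (pH 3.0), acetate (4.0, 5.0), MES (6.0), MOPS (7.0), Tris (7.4, 10.0) or HEPES (8.0); fluorescence increase followed at 37 °C over 30 min.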

[3] = system: Zika virus; assay: Substrate activity at recombinant ZIKV NS3 pro domain fused NS2B protease by HPLC method
[4] = system: Zika virus; assay: Substrate activity at recombinant ZIKV NS3 pro domain fused NS2B protease at pH 7.4
[5] = system: Zika virus; assay: Substrate activity at recombinant ZIKV NS3 pro domain fused NS2B protease at pH 8 to 10 after 30 mins by fluorescence assay; procedure, shortened: as §2
[6] = system: Zika virus; assay: Substrate activity at recombinant ZIKV NS3 pro domain fused NS2B protease at pH 3 to 6 after 30 mins by fluorescence assay; procedure, shortened: as §2
[7] = system: Zika virus; assay: Substrate activity at 6.86x10'-6M of recombinant ZIKV NS3 pro domain fused NS2B protease; conditions: in the assay text read “6.86x10'-10M” for “6.86x10'-6M”
Procedure, shortened: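 Limit of detection: decreasing amounts of recombinant NS2BLNNS3pro titrated against substrate at 2.44 × 10^-5 M in PBS pH 7.4, 37 °C, 30 min; fluorescence read at 450 nm (Ex 320 nm); detection limit from fluorescence increase versus enzyme concentration; triplicate.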

[8] = Selectivity ratio of substrate activity at recombinant ZIKV NS3 pro domain fused NS2B protease to substrate activity at West Nile virus protease
[9] = system: Zika virus; assay: Substrate activity at recombinant ZIKV NS3 pro domain fused NS2B protease assessed as Km in PBS at pH 7.4 after 30 mins
Procedure, shortened: (§3)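 Kinetic constants determined in PBS pH 7.4 with the recombinant NS2BLNNS3pro; cleavage followed by ABZ fluorescence (Ex 320, Em 450 nm) at 37 °C; initial rates fitted and KM, kcat obtained from double-reciprocal Michaelis-Menten plots.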

[10] = system: Zika virus; assay: Substrate activity at recombinant ZIKV NS3 pro domain fused NS2B protease assessed as Kcat in PBS at pH 7.4 after 30 mins; procedure, shortened: as §3
[11] = system: Zika virus; assay: Substrate activity at recombinant ZIKV NS3 pro domain fused NS2B protease assessed as ratio of Kcat to Km in PBS at pH 7.4 after 30 mins; procedure, shortened: as §3
[12] = system: Zika virus; assay: Substrate activity at recombinant ZIKV NS3 pro domain fused NS2B protease assessed as Km in Tris-CHAPS-glycerol buffer at pH 7.4 after 30 mins; procedure, shortened: as §1
[13] = system: Zika virus; assay: Substrate activity at recombinant ZIKV NS3 pro domain fused NS2B protease assessed as Kcat in Tris-CHAPS-glycerol buffer at pH 7.4 after 30 mins; procedure, shortened: as §1

## CC(=O)N[C@H](CCCNC(=N)N)C(=O)N[C@@H](CCCCN)C(=O)N[C@@H](CCCN)C(=O)N[C@@H](CCCNC(=N)N)C(=O)Nc1ccc2c(CC(N)=O)cc(=O)oc2c1
[1]
  kcat/Km: 1.1 ×10⁶ /M/s

## CC(C)[C@H](NC(=O)c1ccccc1N)C(=O)N[C@@H](CCCCN)C(=O)N[C@@H](CCCCN)C(=O)N[C@@H](CCCNC(=N)N)C(=O)N[C@@H](C)C(=O)N[C@@H](C)C(=O)N[C@@H](CC(=O)O)C(=O)N[C@@H](Cc1ccc(O)c([N+](=O)[O-])c1)C(N)=O (H-[2Abz]VKKRAAD[Tyr(3-NO2)]-NH2)
[2]
  Activity: Active

## CC(C)[C@H](NC(=O)c1ccccc1N)C(=O)N[C@@H](CCCCN)C(=O)N[C@@H](CCCCN)C(=O)N[C@@H](CCCNC(=N)N)C(=O)N[C@@H](C)C(=O)N[C@@H](C)C(=O)N[C@@H](CCC(=O)O)C(=O)N[C@@H](Cc1ccc(O)c([N+](=O)[O-])c1)C(N)=O (H-[2Abz]VKKRAAE[Tyr(3-NO2)]-NH2)
[2]
  Activity: Active

## CC(C)[C@H](NC(=O)c1ccccc1N)C(=O)N[C@@H](CCCCN)C(=O)N[C@@H](CCCCN)C(=O)N[C@@H](CCCNC(=N)N)C(=O)N[C@@H](C)C(=O)N[C@@H](C)C(=O)N[C@@H](Cc1c[nH]c2ccccc12)C(=O)N[C@@H](Cc1ccc(O)c([N+](=O)[O-])c1)C(N)=O (H-[2Abz]VKKRAAW[Tyr(3-NO2)]-NH2)
[2]
  Activity: Active
[3]
  Activity: Active
[4]
  Activity: Active
[5]
  Activity: Active
[6]
  Activity: inactive
[7]
  Activity: Active
[8]
  Ratio: 200
[9]
  Km: 6.97 µM
[10]
  kcat: 16.3 s⁻¹
[11]
  kcat/Km: 2.32 ×10⁶ /M/s
[12]
  Km: 1.23 µM
[13]
  kcat: 151 s⁻¹
[1]
  kcat/Km: 1.26 ×10⁸ /M/s
